Screening results as filed in PubChem.
The list is not random: actives were taken first. Their share in the collection is about 1%.
B2AR ag: agonists of human beta-2 adrenergic receptor inducing internalization; P07550; Am2.2-beta2AR cells, FAP receptor internalization, flow cytometry; response, % (no concentration beside the values); 340,000 compounds, 0.43% hits; AID 504454;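 active means response above a set limit, near 3 SD of response in nonfluorescent compounds, cut at about 42% in these data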
Target sequence (P07550 whole entry, looked up): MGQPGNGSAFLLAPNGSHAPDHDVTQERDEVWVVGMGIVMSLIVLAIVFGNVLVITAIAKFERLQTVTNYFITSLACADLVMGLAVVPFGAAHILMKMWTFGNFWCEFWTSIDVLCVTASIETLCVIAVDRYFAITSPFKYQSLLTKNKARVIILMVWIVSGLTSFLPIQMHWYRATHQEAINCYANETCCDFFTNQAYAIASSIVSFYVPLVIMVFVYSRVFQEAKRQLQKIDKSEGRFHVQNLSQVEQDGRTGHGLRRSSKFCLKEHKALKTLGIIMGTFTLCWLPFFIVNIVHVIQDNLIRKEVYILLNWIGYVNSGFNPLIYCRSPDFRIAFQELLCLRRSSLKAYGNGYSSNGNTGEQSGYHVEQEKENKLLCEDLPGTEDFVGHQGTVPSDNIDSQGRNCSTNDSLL
UPR XBP1 act: activators of adaptive arm of unfolded protein response (XBP1). activation, % at 20 µM. 330,000 compounds, 0.33% hits. CHO-XBP1 luciferase reporter, IRE1-XBP1 UPR activation, luminescence; percent of tunicamycin response, DMSO as zero;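 active means versus positive control, 20 µM dose yields 30% or more activation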
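Signal: luciferase luminescence; Assay system: CHO-XBP1 luciferase reporter cells; Amount: one thousand reporter cells per well; Dosing: 20 µM single concentration, DMSO 1%; Benchmarks: high control tunicamycin 10 µg/mL final, low control DMSO vehicle only; Schedule: 6 h compound exposure at 37 °C, 5% CO2; Evaluation: percent activation relative to tunicamycin reference.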
T cell modulator: modulates CD8 T cell binding to vesicles. response (vesicle binding), % at 7 µM. 2C CD8+ T cell-vesicle binding, flow cytometry; stronger effect = lower value. AID 2052. 330,000 compounds, 0.068% hits;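 active means response, share of CD8 T cells binding vesicles, and their 90th percentile fluorescence all below set limits, cut at about 80% in these data, passing the limit was not always enough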;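 further: values below 100% mean blocked vesicle binding to the CD8+ T cells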
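Test system: purified 2C TCR transgenic mouse naive CD8+ T cells. Probe or stimulus: QL9-peptide-loaded Drosophila micro-vesicles bearing Ld, ICAM-1 and B7-1. Incubation: binding step 1.5 h, 37 °C, antibody labelling 20 min, ice. Measured by: flow cytometry of vesicle-bound cells.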
CHOP UPR activ: activators of apoptotic arm of unfolded protein response (CHOP); AID 449763; 330,000 compounds, 0.34% hits; CHO-CHOP luciferase reporter, UPR activation, luminescence; percent of tunicamycin response over DMSO baseline; activation, % at 10 µM;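 active means at 10 µM dose, activation of 40% or more, normalized to positive control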
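System: CHO CHOP reporter cells. Amount: 500 cells per well. Buffer or medium: F12 medium, 10% FBS. Compound dosing: one dose, 10 µM in 0.5% DMSO. Incubation: 6 h compound exposure at 37 °C after overnight seeding. Technique: Steady-Glo luciferase luminescence. Benchmarks: tunicamycin and DMSO controls.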
A number is an active result; – = inactive; · = not tested or not shown.

SMILES	B2AR ag	UPR XBP1 act	T cell modulator	CHOP UPR activ
COc1cccc(/C=N/Nc2nc3ccccc3n3cnnc23)c1O	109	–	–	–
O=C(O)c1ccc(NC2=C(Cl)C(=O)c3ccccc3C2=O)cc1	96	–	–	–
Cc1ccc(C(=O)C(c2ccccc2)N2Cc3ccccc3C2=N)cc1 (stereo unspecified)	81	–	–	–
CN(C)/C=N/C(=S)Nc1ccccc1F	51	–	–	–
O=C(Cn1c(=O)oc2cc(S(=O)(=O)N3CCCC3)ccc21)N1CCc2ccccc2C1	–	–	–	–
O=C(CN(c1cccc([N+](=O)[O-])c1)S(=O)(=O)c1ccccc1)NCc1cccnc1	–	–	–	–
CN1/C(=C/C(=O)c2nc(S(C)(=O)=O)ncc2Cl)C(C)(C)c2ccccc21	48	–	–	–
C/C(CC(=O)Nc1ccc2c(c1)OCCO2)=N\NC(=O)c1ccccc1F	45	–	–	–
Cc1nn(Cc2ccccc2)c2c1C(c1ccco1)C(C#N)=C(N)O2 (stereo unspecified)	–	–	–	–
O=C(c1cccc(S(=O)(=O)N2CCCC2)c1)c1nnc(-c2ccncc2)o1	–	–	–	–
Cc1c(Nc2cc(Cl)c3nonc3c2[N+](=O)[O-])c(=O)n(-c2ccccc2)n1C	89	–	·	–
O=C(COC(=O)C1CCC1)NC(=O)c1ccccc1	–	–	0.0	–
C#CCOCCOCCOCCNc1nc(N2CCN(C(=O)[C@H](Cc3ccc(O)cc3)n3cc([C@@H](N)C(C)CC)nn3)CC2)nc(N2CCN(C(=O)[C@H](Cc3cc4ccccc4[nH]3)n3cc([C@@H](N)C(C)CC)nn3)CC2)n1 (stereo partly specified)	58	–	–	–
COc1ccc(N=CC2=C(Nc3ccc(OC)cc3)c3c(C)nn(-c4ccccn4)c3CC2)cc1	·	–	–	59
Cc1cccc2sc(N(CCCN(C)C)C(=O)c3ccc(S(=O)(=O)N4CCc5ccccc5C4)cc3)nc12	46	–	–	–
O=c1oc2cc(O)c(Cl)cc2c2ccccc12	–	–	–	–
C/C(=C\C(=O)OCC(=O)NCc1ccccc1)C(=O)OCC(=O)NCc1ccccc1	–	–	–	–
CC(C)CNC(=S)N1CCN(C(c2ccccc2)c2ccccc2)CC1	–	–	–	–
COc1cccc(CNCCc2c[nH]c3ccccc23)c1OCc1ccc(F)cc1	–	–	–	–
COCC(C)n1c(SCC(=O)Nc2sccc2C(N)=O)nc2ccccc2c1=O (stereo unspecified)	–	–	–	–
COC(=O)C1=C(O)/C(=C\c2cc(C)n(-c3ccc(F)cc3)c2C)N=C1C	69	–	–	–
COc1ccc(C(C(=O)NC2CCCCC2)N(C(=O)CCl)c2ccc(OC)cc2)cc1 (stereo unspecified)	–	–	–	–
Cc1ccc(-c2nn3c(C)nnc3c3ccccc23)cc1S(=O)(=O)NCc1ccccc1	–	–	–	–
Nc1ccc(C(=O)OCCc2ccccc2)cc1	–	–	–	–
COc1ccc(-c2oc(NC(=O)CSc3ncn[nH]3)c(C#N)c2-c2ccc(OC)cc2)cc1	–	–	–	–
SMILES	B2AR ag	UPR XBP1 act	T cell modulator	CHOP UPR activ
Cc1sc2ncnc(NCC(C)(C)N3CCOCC3)c2c1C	–	–	56	–
CC(C)C(=O)N1CCC2(CC1)Oc1ccc(F)cc1C(=O)C21CC(c2cccnc2)=NO1 (stereo unspecified)	·	–	·	–
CN(C)CCCN(C(=O)c1ccc(S(=O)(=O)N2CCc3ccccc3C2)cc1)c1nc2c(F)cccc2s1	–	–	–	–
COc1ccccc1/C=N/NC(=O)CC(=O)NCCc1ccccc1	–	–	–	–
COc1cc(OC)c(C=CC(=O)c2ccccc2O)c(OC)c1	–	·	·	·
Cc1ccc(CCC2C3=C(CCCC3=O)OC3=C2C(=O)CCC3)cc1	–	–	0.0	–
CN(C)c1ccc(N=Cc2nc(-c3ccccc3)oc2OC(=O)c2ccccc2)cc1	–	–	5.7	–
Cn1ncc2c(O/N=C(\N)c3ccc(C(C)(C)C)cc3)ncnc21	49	–	–	–
Cc1ccccc1NC(=O)C1CCCN1S(=O)(=O)c1ccc2c(c1)n(C)c(=O)c(=O)n2C (stereo unspecified)	–	–	–	–
Nc1nnc(SCCOc2ccc(Br)cc2)s1	–	–	0.0	–
Cc1ccc(-c2ccc(/C=C(\C#N)C(=O)Nc3cc(C)nn3-c3ccccc3)o2)cc1	·	46	–	55
COc1cc(/C=N\Nc2ccc([N+](=O)[O-])cc2)ccc1OCC(=O)Nc1ccc(C)c(C)c1	–	·	·	·
Cc1cccc(NC(=O)c2ccc(S(=O)(=O)NCc3cccnc3)cc2)c1C	–	–	–	–
O=C(Nc1ccc(Oc2c(F)c(F)c(F)c(F)c2F)cc1)OC1CCN2Cc3ccccc3N=C12 (stereo unspecified)	102	–	–	–
CCOC(=O)CSc1nc(N)c(C#N)c(-c2ccc(OCC)cc2)c1C#N	–	–	–	–
CCOc1ccc(NC2=CC(=O)C(=O)c3ccccc32)cc1	–	·	·	·
CC[C@H](C)[C@H]1O[C@]2(CC[C@@H]1C)C[C@@H]1C[C@@H](CC=C(C)[C@@H](O[C@H]3C[C@H](OC)[C@@H](O[C@H]4C[C@H](OC)[C@@H](O)[C@H](C)O4)[C@H](C)O3)[C@@H](C)C=CC=C3CO[C@@H]4[C@H](O)C(C)=C[C@@H](C(=O)O1)[C@]34O)O2	–	64	–	–
Cc1cc(C)cc(OC(=O)CS(=O)c2ccc(C(F)(F)F)cc2[N+](=O)[O-])c1 (stereo unspecified)	52	–	–	–
CCOC(=O)c1sc(NC(=O)CSc2ncn[nH]2)c(C#N)c1C	–	–	15	–
COC(=O)/C=C1\C(=O)N(c2nc3ccc(OC)cc3s2)C(=S)N1c1ccc(F)cc1	·	–	–	73
O=[N+]([O-])c1cc2c(c(CSc3ncccn3)c1)OCOC2	–	–	–	–
CC(=O)Oc1oc(-c2ccccc2)nc1/C=N/c1ccccn1	64	–	·	–
CCCCN(CCCC)S(=O)(=O)c1ccc(NC(=O)Cc2cccs2)cc1	51	–	–	–
Cc1ccccc1NC(=O)OCc1cccnc1Oc1ccc(Cl)cc1	–	–	–	–
COc1ccc(C(C(=O)NC2CCCCC2)N(C(=O)CCl)c2cccc(Cl)c2)cc1 (stereo unspecified)	42	·	–	·
SMILES	B2AR ag	UPR XBP1 act	T cell modulator	CHOP UPR activ
CC(=NNC(=O)c1ccncc1)c1cccc(Br)c1	–	·	·	·
COc1ccc2ccccc2c1/C=N/NC(=O)c1cccc([N+](=O)[O-])c1	–	–	–	–
Cn1ncc(Br)c1C(=O)N1CCCC1	–	–	–	–
O=C(Cn1c(=O)oc2cc(S(=O)(=O)N3CCCCC3)ccc21)N1CCc2ccccc21	–	35	–	–
CC(=O)c1cccc([N+](=O)[O-])c1	–	–	–	–
C=C1C(=O)C23CCC4C(C)(C(=O)OC)CCCC4(C)C2CCC1(O)C3 (stereo unspecified)	96	·	·	·
